# From ChEMBL document CHEMBL3392953, “Synthesis and biological evaluation of furanoallocolchicinoids” (J Med Chem, 2015)
# pIC50: −log10 of the molar value.
# Key:
# HEK293 [1] = assay: Growth inhibition of HEK293 cells at 100 uM after 72 hrs by MTT assay; type: functional; details: Homo sapiens, HEK293, 72 h; read-out: GI
# [2] = Growth inhibition of mouse W1308 cells at 100 uM after 72 hrs by MTT assay; type: functional; details: W1308, 72 h, read-out: GI
# ASPC1 [3] = assay: Growth inhibition of human AsPC1 cells at 100 uM after 72 hrs by MTT assay; type: functional; details: ASPC1, 72 h, read-out: GI
# Jurkat [4] = assay: Growth inhibition of human Jurkat cells at 100 uM after 72 hrs by MTT assay; type: functional; details: read-out: GI
# HEK293 [5] = assay: Cytotoxicity against HEK293 cells after 72 hrs by MTT assay; type: functional, cell-based; details: Homo sapiens, HEK293, 72 h
# Procedure, shortened: (§1)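 Cells seeded at 3x10^5 cells/mL 24 h before assay (HEK293, AsPC-1 in DMEM; Jurkat, W1308 in RPMI-1640; 10% FCS, 2-ME). Tenfold dilutions from […] to 1 nM added; untreated cells as controls. 72 h incubation, MTT 250 µg/ml added for last 6 h, formazan dissolved in DMSO, OD read. IC50 from titration curves; inhibition index = 1 − OD(treated)/OD(control).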
# ASPC1 [6] = assay: Cytotoxicity against human AsPC1 cells after 72 hrs by MTT assay; type: functional, cell-based; details: ASPC1, 72 h; procedure, shortened: as §1
# [7] = Cytotoxicity against mouse W1308 cells after 72 hrs by MTT assay; type: functional, cell-based; details: W1308, 72 h; procedure, shortened: as §1
# Jurkat [8] = assay: Cytotoxicity against human Jurkat cells after 72 hrs by MTT assay; type: functional, cell-based; procedure, shortened: as §1
# Mus musculus [9] = assay: Toxicity in C57BL/6 mouse assessed as interphase microtubule de-stabilizing activity by measuring influx of rhodamine in to heart at 1 mg/kg, iv co-administered with rhodamine B by fluorimetry; type: organism-based; set-up: dose 1 mg/kg, route intravenous; details: in vivo
# Procedure, shortened: (§2)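 Intact mice, 6–8 wk, 3 per group; compound dissolved in DMSO at 20 mM, 4 µl diluted into 200 µl saline (1 mg/kg), mixed with 50 µl rhodamine B, single i.v. injection; controls DMSO plus rhodamine B. Killed 4 h later; organs cut, extracted in 0.3N acid in ethanol 2 h at 37 °C, centrifuged, supernatant fluorescence read with 540 nm filter.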
# Mus musculus [10] = assay: Toxicity in C57BL/6 mouse assessed as interphase microtubule de-stabilizing activity by measuring leakage of rhodamine through the gut at 1 mg/kg, iv co-administered with rhodamine B by fluorimetry; type: organism-based; set-up: dose 1 mg/kg, route intravenous; details: in vivo; procedure, shortened: as §2
# Mus musculus [11] = assay: Toxicity in C57BL/6 mouse assessed as interphase microtubule de-stabilizing activity by measuring influx of rhodamine in to spleen at 1 mg/kg, iv co-administered with rhodamine B by fluorimetry; type: organism-based; set-up: dose 1 mg/kg, route intravenous; details: in vivo; procedure, shortened: as §2
# [12] = Induction of apoptosis in mouse W1308 cells assessed as pre-apoptotic cells level at 200 nM after 48 hrs by 3,3'-dihexyloxacarbocyanine iodide and propidium iodide staining based flow cytometry (reference value: 17%); type: functional
# [13] = Inhibition of lamb brain tubulin polymerization assessed as reduction in microtubule assembly by spectrophotometry; set-up: species or system Ovis aries
# Procedure, shortened: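 Tubulin purified from lamb brain by ammonium sulfate fractionation and ion-exchange chromatography. Assembly in 20 mM sodium phosphate, 1 mM EGTA, 10 mM MgCl2, 3.4 M glycerol, 1 mM GTP, pH 6.5, started by warming to 37 °C; turbidity followed at 350 nm over time. Inhibition plotted against ligand:tubulin molar ratio.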
# [14] = Induction of apoptosis in mouse W1308 cells assessed as apoptotic cells level at 200 nM after 48 hrs by 3,3'-dihexyloxacarbocyanine iodide and propidium iodide staining based flow cytometry (reference value: 11%); type: functional
smiles,measurement,setting,value
COc1cc2c(c(OC)c1OC)-c1cc3cc(C4(O)CCCC4)oc3cc1[C@@H](NC(C)=O)CC2,inhibition of growth at 100 µM,HEK293 [1],50%
same,inhibition of growth at 100 µM,[2],50%
same,inhibition of growth at 100 µM,ASPC1 [3],50%
same,inhibition of growth at 100 µM,Jurkat [4],50%
same,pIC50,HEK293 [5],5.40
same,pIC50,ASPC1 [6],4.70
same,pIC50,[7],5.10
same,pIC50,Jurkat [8],5.40
COc1cc2c(c(OC)c1OC)-c1ccc(OC)c(=O)cc1[C@@H](NC(C)=O)CC2 [COLCHICINE],Activity,Mus musculus [9],Toxic
same,Activity,Mus musculus [10],Toxic
same,Activity,Mus musculus [11],Toxic
COc1cc2c(c(OC)c1OC)-c1cc3cc(C(C)O)oc3cc1[C@@H](NC(C)=O)CC2 (some centres not stated),inhibition of growth at 100 µM,HEK293 [1],60%
same,inhibition of growth at 100 µM,[2],60%
same,Activity,[12],29%
same,inhibition of growth at 100 µM,ASPC1 [3],60%
same,inhibition of growth at 100 µM,Jurkat [4],60%
same,pIC50,HEK293 [5],> 6.70
same,IC50,[13],0.3 molar ratio
same,pIC50,ASPC1 [6],> 6.70
same,Activity,[14],20%
same,pIC50,[7],> 6.70
same,pIC50,Jurkat [8],> 6.70
